Test results: PubChem BioAssay
Active and inactive are the calls of the source.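 Rule for the calls, unless noted: active = inhibition at or above 50% at 10 µM; inactive = inhibition below 50%.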

Columns and labels:
[1] = inhibitors of TNFa-induced NFkB p65 translocation, primary screen, imaging, HUVEC, MLSMR starter and 10KST1 sets (AID 438;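 active = inhibition above 20% together with a positive visual image hit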;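 note: compound added about 3h40 before a 20 min TNFalpha stimulation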;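 for inhibition: signal is the nuclear over cytoplasmic p65 intensity ratio per well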); conditions: HUVEC TNFa-induced p65 nuclear translocation; cell count: measured here: nuclei count (cytotoxicity indicator), at 2.08 µM; inhibition: at 2 µM, stronger effect = higher value, 0% TNFa-plus-vehicle, 100% no-TNFa wells
[2] = inhibitors of mutant huntingtin aggregation, primary screen, imaging, exon1htt(103Q)mCFP cells, high-content imaging (AID 483;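 active = visual image review flags a hit and inhibition of aggregation exceeds 20%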;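 note: compound exposure lasted 3 days before fixation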;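 for nuclei count: percent of the per-plate median nuclei count of sample wells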); conditions: exon1htt(103Q)mCFP cell line, aggregate imaging, at 2 µM; inhibition of aggregation: stronger effect = higher value; nuclei count: measured here: cell count, toxicity
[3] = inhibitors of E-selectin induction by TNFa, primary screen, imaging, HUVEC, immunofluorescence, MLSMR starter and 10KST1 sets (AID 487;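 active = visually confirmed hit in the image check and inhibition above 20%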;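 for inhibition: signal is fraction of cell area covered by stained E-selectin grains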;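 for nuclei count: 100% = median nuclei count of all wells on the same plate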); conditions: HUVEC TNFalpha-induced E-selectin immunofluorescence imaging, at 2 µM; inhibition: stronger effect = higher value; nuclei count: measured here: cell number, toxicity
[4] = target: Voltage-gated potassium channel subunit beta-2 (Rattus norvegicus) (UniProt P62483); assay: KvBeta enzyme negative modulators, primary screen, biochemical, NADPH fluorescence (AID 622;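 active = fluorescence slope higher than the sample average by over 3 SD, cut at about -0.22 in these data, passing the limit was not always enough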;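 note: slope of raw intensity against log time taken from 70 to 1610 s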); conditions: recombinant KvBeta, 4-cyanobenzaldehyde reduction, at 10 µM, stronger effect = higher value
Voltage-gated potassium channel subunit beta-2 (Rattus norvegicus), sequence (P62483 whole entry, looked up): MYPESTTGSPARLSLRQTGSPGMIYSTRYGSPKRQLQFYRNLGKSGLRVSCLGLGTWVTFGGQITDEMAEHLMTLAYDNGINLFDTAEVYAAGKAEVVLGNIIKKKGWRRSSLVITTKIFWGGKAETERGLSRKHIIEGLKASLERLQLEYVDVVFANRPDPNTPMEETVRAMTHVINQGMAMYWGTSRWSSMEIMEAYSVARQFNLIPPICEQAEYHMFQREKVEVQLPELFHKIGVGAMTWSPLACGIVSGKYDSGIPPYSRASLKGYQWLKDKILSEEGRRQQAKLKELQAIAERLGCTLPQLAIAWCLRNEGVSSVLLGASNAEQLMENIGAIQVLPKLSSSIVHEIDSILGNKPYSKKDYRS

[5] = target: Voltage-gated potassium channel subunit beta-2 (Rattus norvegicus) (UniProt P62483); assay: KvBeta positive modulators, primary screen, biochemical, NADPH fluorescence (AID 623;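 active = NADPH fluorescence slope more negative than the mean of all samples by about 3 SD, 99.7% confidence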;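 note: fluorescence intensity change per second fitted from 20 to 320 s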); conditions: Recombinant KvBeta, NADPH fluorescence decrease slope, 10 min; at 10 µM; stronger effect = lower value
[6] = target: Muscarinic acetylcholine receptor M4 (Homo sapiens) (UniProt P08173); assay: compounds altering M4/GIRK thallium flux, either direction, primary screen, M4 allosteric agonist project, cell-based, HEK293 M4/GIRK, BTC-AM (AID 625;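 active = fluorescence slope after compound addition differing from the mean of all tested samples at 99.7% confidence, mostly higher but some lower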;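 note: thallium influx through GIRK channels coupled to M4 in HEK293 cells with BTC-AM dye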); conditions: at 10 µM, actives lie on both sides
Muscarinic acetylcholine receptor M4 (Homo sapiens), sequence (P08173 whole entry, looked up): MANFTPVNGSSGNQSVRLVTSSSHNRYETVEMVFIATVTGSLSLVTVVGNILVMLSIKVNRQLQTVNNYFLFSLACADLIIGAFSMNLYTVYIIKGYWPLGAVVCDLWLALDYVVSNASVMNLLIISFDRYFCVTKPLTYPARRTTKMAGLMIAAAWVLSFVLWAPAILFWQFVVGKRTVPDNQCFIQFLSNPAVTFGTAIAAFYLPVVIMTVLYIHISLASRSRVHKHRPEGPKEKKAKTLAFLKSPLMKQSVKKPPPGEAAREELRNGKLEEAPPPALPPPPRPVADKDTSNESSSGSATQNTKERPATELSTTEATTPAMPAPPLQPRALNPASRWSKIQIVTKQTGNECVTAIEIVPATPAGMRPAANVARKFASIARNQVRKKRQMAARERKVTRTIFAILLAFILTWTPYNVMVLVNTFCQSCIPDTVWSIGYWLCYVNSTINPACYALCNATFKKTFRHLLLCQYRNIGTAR
Procedure, shortened: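 assay system = HEK293 cells with M4 receptor and GIRK channels | medium = pH 7.3 thallium assay buffer | doses = 10 µM final, single point | timing = cells overnight at 37 °C, BTC-AM loading 1 h, reads 2 min total | signal = BTC-AM fluorescence, 1 Hz kinetic reads | read-out = post-addition slope, 15–24 s, of baseline-normalized fluorescence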

[7] = inhibitors of Sendai virus-induced IRF3 signaling, primary screen, TLR/RLR signaling modifier project, cell-based, Sendai virus stimulus, luciferase, 10K MLSCN set (AID 602276); conditions: HEK293 RL24 IRF3 luciferase reporter, at 10 µM, stronger effect = higher value;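 note: firefly luciferase from ISG56 promoter only with Renilla not read in this screen; 0% = Sendai virus plus DMSO and 100% = medium plus DMSO without virus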
[8] = inhibitors of poly I:C-induced TLR3 signaling, primary screen, cell-based, poly I:C stimulus, luciferase, 10K MLSCN set (AID 602277;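 active = inhibition of the reporter signal at or above 50%; inactive = inhibition below 50%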); conditions: HEK293-TLR3 RL24 IRF3 luciferase reporter, at 10 µM, stronger effect = higher value
[9] = target: Alpha-2C adrenergic receptor (Homo sapiens) (UniProt P18825); assay: modulators of alpha2C/GIRK thallium flux, primary screen, cell-based, HEK293 alpha2C/GIRK1/2 (AID 624;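 active = fluorescence slope after compound addition differing from the mean of all screened samples at 99.7% confidence, in either direction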;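 note: slope of fluorescence ratio to pre-addition baseline per second over 15 to 24 s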); conditions: thallium flux BTC fluorescence, at 10 µM, actives lie on both sides
Alpha-2C adrenergic receptor (Homo sapiens), sequence (P18825 whole entry, looked up): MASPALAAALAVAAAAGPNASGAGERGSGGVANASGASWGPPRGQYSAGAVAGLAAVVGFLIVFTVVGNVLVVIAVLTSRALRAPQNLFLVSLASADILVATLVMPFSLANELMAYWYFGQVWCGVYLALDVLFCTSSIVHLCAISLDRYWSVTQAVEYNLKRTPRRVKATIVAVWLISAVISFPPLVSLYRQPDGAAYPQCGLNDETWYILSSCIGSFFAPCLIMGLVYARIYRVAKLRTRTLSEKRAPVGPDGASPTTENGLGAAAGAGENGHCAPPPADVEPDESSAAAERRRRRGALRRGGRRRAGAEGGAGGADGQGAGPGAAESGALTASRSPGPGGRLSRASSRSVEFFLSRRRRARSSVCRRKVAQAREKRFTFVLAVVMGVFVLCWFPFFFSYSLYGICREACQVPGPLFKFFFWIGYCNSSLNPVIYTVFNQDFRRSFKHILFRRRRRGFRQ

[10] = inhibitors of larval lipid processing in zebrafish, primary screen, whole organism, PED6 fluorescence, gall bladder and intestine (AID 686;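 active = a full or partial loss of lipid-probe fluorescence in the fish gall bladder, intestine or both, judged by eye; inactive = no fluorescence loss, or compound toxic to the fish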;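 note: larvae 5 to 7 days old with five fish per well; signal comes from phospholipase A2 cleavage of quenched PED6 carried via bile; overnight exposure to compound and PED6 before scoring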); conditions: Zebrafish larvae PED6 lipid processing, fluorescence scoring; screened at 20 µM (by protocol)
Procedure, shortened: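 Also added: quenched phospholipase substrate PED6, 100 nM final, ingested by larvae; System: zebrafish larvae, 5-7 d; Quantity: 5 larvae per well; Compound: 20 µM single dose; Schedule: overnight compound and PED6 incubation; Read-out: visual per-well fluorescence inhibition score; Measured by: By-eye fluorescence microscopy; Medium: E3.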

SMILES | cell count [1] | inhibition [1] | inhibition of aggregation [2] | nuclei count [2] | inhibition [3] | nuclei count [3] | fluorescence slope [4] | NADPH fluorescence slope [5] | fluorescence slope [6] | inhibition [7] | inhibition [8] | slope [9] | outcome [10]
COc1ccc(C2c3c(-c4ccccc4O)n[nH]c3C(=O)N2CCc2ccc(OC)c(OC)c2)cc1 (configuration not stated) | 644 | -22.4% (inactive) | 17.2% (inactive) | 68.1% | -37.6% (inactive) | 114% | -0.616 (inactive) | 5.9e-06 (inactive) | 0.00748 (inactive) | 17.4% (inactive) | 21.5% (inactive) | – | –
Cc1cc(=O)n(CC(C)C)c(O)c1C#N | 432 | 1.5% (inactive) | 9.1% (inactive) | 94.3% | -11.8% (inactive) | 109% | -0.581 (inactive) | -3.7e-05 (inactive) | 0.00407 (inactive) | 13% (inactive) | -7.21% (inactive) | – | –
O=C(NCc1ccco1)C1CCN(S(=O)(=O)N2CCC3(CC2)OCCO3)CC1 | 358 | 5.3% (inactive) | 28.1% (inactive) | 84.3% | 18% (inactive) | 72.6% | -0.317 (inactive) | -3.5e-05 (inactive) | 0.00611 (inactive) | 0.326% (inactive) | 6.88% (inactive) | – | –
COc1cc(CC(=O)NCc2ccc3c(c2)OCO3)cc(OC)c1OC | 698 | -7.8% (inactive) | -5.2% (inactive) | 142% | -43.8% (inactive) | 124% | -0.519 (inactive) | -0.000135 (inactive) | 0.00565 (inactive) | 6.85% (inactive) | 10.7% (inactive) | – | –
O=C(Nc1nc(-c2ccccc2)cs1)C1CCCO1 (configuration not stated) | 440 | 9.4% (inactive) | -2.5% (inactive) | 102% | – | 156% | -0.409 (inactive) | -5.9e-05 (inactive) | – | -12.1% (inactive) | 98.1% (active) | 0.00563 (inactive) | inactive
COc1cc(OC)cc(C(=O)NCc2n[nH]c(=S)n2-c2ccccc2OC)c1 | 385 | 0% (inactive) | -6.2% (inactive) | 112% | -29.2% (inactive) | 83% | -0.329 (inactive) | -6.5e-05 (inactive) | 0.00633 (inactive) | 7.57% (inactive) | 6.78% (inactive) | – | –
O=C(CN1C(=O)COc2ccccc21)NCCN1CCc2ccccc2C1 | 681 | 7.3% (inactive) | 30.2% (inactive) | 95% | -2.1% (inactive) | 92.7% | -0.573 (inactive) | -5.4e-05 (inactive) | 0.00634 (inactive) | 12.1% (inactive) | 26.1% (inactive) | – | –
